{"source": "ChEMBL document CHEMBL3813617", "about": "“An alternative route to the arylvinyltriazole nucleosides” (Bioorg Med Chem Lett, 2016)", "key": {"Vero": {"test_system": "Vero", "test": "Antiviral activity against Influenza A H5N1 virus (A/duck/Novosibirsk/56/05) infected in African green monkey Vero cells assessed as reduction of virus-induced cytopathic effect", "assay_type": "functional, cell-based", "conditions": "Influenza A virus (A/duck/Novosibirsk/56/2005(H5N1))"}, "[1]": {"test": "Cytotoxicity against African green monkey Vero E6 cells up to 2 mM", "assay_type": "cell-based", "conditions": "chlorocebus sabaeus"}, "Human alphaherpesvirus 1": {"test_system": "Human alphaherpesvirus 1", "test": "Antiviral activity against Herpes simplex virus type 1 L2 infected in African green monkey Vero E6 cells assessed as reduction of virus-induced cytopathic effect", "assay_type": "functional, organism-based", "conditions": "Human alphaherpesvirus 1, L2, Vero"}, "Hepatitis C virus": {"test_system": "Hepatitis C virus", "test": "Antiviral activity against Hepatitis C virus infected in African green monkey Vero cells assessed as reduction of virus-induced cytopathic effect", "assay_type": "functional, organism-based, Hepacivirus hominis"}, "[2]": {"test": "Cytotoxicity against African green monkey Vero E6 cells", "assay_type": "cell-based", "conditions": "chlorocebus sabaeus", "outline": "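Cytotoxicity measured in Vero cells, […]; CC50 derived.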"}}, "note": "The source made the active and inactive calls. No cut-off for these calls is given here."}
{"smiles": "NC(=O)c1nc(/C=C/c2cccc(F)c2)n([C@@H]2O[C@H](CO)[C@@H](O)[C@H]2O)n1", "values": [{"measurement": "Activity", "setting": "Vero", "result": "inactive"}, {"measurement": "Activity", "setting": "[1]", "result": "Non-toxic"}, {"measurement": "IC50", "setting": "Human alphaherpesvirus 1", "result": 6.9, "unit": "µM"}]}
{"smiles": "NC(=O)c1nc(/C=C/c2ccc(C(F)(F)F)cc2)n([C@@H]2O[C@H](CO)[C@@H](O)[C@H]2O)n1", "values": [{"measurement": "IC50", "setting": "Hepatitis C virus", "result": 0.09, "unit": "µM"}]}
{"smiles": "NC(=O)c1nc(/C=C\\c2cccc(F)c2)n([C@@H]2O[C@H](CO)[C@@H](O)[C@H]2O)n1", "values": [{"measurement": "Activity", "setting": "Vero", "result": "inactive"}, {"measurement": "Activity", "setting": "[1]", "result": "Non-toxic"}]}
{"smiles": "NC(=O)c1ncn([C@@H]2O[C@H](CO)[C@@H](O)[C@H]2O)n1", "note": "[RIBAVIRIN]", "values": [{"measurement": "IC50", "setting": "Human alphaherpesvirus 1", "result": 10, "unit": "µM"}, {"measurement": "CC50", "setting": "[2]", "result": 0.3, "unit": "µM"}]}
{"smiles": "NC(=O)c1nc(/C=C\\c2ccc(C(F)(F)F)cc2)n([C@@H]2O[C@H](CO)[C@@H](O)[C@H]2O)n1", "values": [{"measurement": "Activity", "setting": "Vero", "result": "inactive"}, {"measurement": "Activity", "setting": "[1]", "result": "Non-toxic"}]}
{"smiles": "NC(=O)c1nc(/C=C/c2ccc(F)cc2)n([C@@H]2O[C@H](CO)[C@@H](O)[C@H]2O)n1", "values": [{"measurement": "Activity", "setting": "Vero", "result": "inactive"}, {"measurement": "CC50", "setting": "[2]", "result": 3.4, "unit": "µM"}]}
{"smiles": "NC(=O)c1nc(/C=C/c2ccccc2F)n([C@@H]2O[C@H](CO)[C@@H](O)[C@H]2O)n1", "note": "(mixture of isomers)", "values": [{"measurement": "Activity", "setting": "Vero", "result": "inactive"}, {"measurement": "Activity", "setting": "[1]", "result": "Non-toxic"}]}
{"smiles": "NC(=O)c1nc(/C=C\\c2ccc(F)cc2)n([C@@H]2O[C@H](CO)[C@@H](O)[C@H]2O)n1", "values": [{"measurement": "Activity", "setting": "Vero", "result": "inactive"}, {"measurement": "Activity", "setting": "[1]", "result": "Non-toxic"}]}
